pEC50, pIC50: −log10 of the molar value. The source made the active and inactive calls. No cut-off for these calls is given here.
Experiments:
[1] = Inhibition of rat recombinant protein farnesyltransferase expressed in Sf9 cells by [3H]-scintillation proximity assay
Trypanosoma cruzi [2] = experiment: Antitrypanosomal activity against Trypanosoma cruzi Tulahuen amastigotes expressing beta-galactosidase in mouse 3T3 fibroblast after 7 days by […]; assay type: functional, organism-based; conditions: 168 h
[3] = Ratio of IC50 for rat recombinant protein farnesyltransferase to EC50 for Trypanosoma cruzi Tulahuen expressing beta-galactosidase
Cytochrome P450 3A4 = Cytochrome P450 3A4 (Homo sapiens, UniProt P08684); experiment: Inhibition of human recombinant CYP3A4; assay type: ADME
[4] = target: Sterol 14-alpha demethylase (Trypanosoma cruzi (strain CL Brener)) (UniProt Q7Z1V1); experiment: Inhibition of Trypanosoma cruzi recombinant sterol 14-alpha-demethylase assessed as drug/enzyme molar ratio required to produce 50 percent decrease in turnover number
[5] = target: T1, Lanosterol 14-alpha demethylase (Homo sapiens, UniProt Q16850); experiment: Inhibition of human sterol 14-alpha-demethylase assessed as drug/enzyme molar ratio required to produce 50 percent decrease in turnover number
T1 sequence (Q16850 whole entry): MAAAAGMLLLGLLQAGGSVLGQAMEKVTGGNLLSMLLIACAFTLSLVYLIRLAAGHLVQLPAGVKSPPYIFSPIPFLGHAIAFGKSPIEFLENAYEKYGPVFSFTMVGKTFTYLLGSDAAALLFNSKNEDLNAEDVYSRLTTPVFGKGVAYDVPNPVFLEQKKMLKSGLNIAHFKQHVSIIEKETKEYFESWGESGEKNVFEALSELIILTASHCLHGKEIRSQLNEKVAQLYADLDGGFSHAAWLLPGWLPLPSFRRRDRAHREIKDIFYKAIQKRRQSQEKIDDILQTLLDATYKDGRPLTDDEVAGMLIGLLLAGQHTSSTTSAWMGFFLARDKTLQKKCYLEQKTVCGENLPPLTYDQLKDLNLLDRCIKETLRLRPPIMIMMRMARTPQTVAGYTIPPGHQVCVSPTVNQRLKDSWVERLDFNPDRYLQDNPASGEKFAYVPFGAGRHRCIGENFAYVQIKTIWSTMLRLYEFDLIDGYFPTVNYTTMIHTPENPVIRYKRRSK

[6] = Cmax in BALB/c mouse at 50 mg/kg, po; assay type: ADME, organism-based; parameters: dose 50 mg/kg, route oral; conditions: in vivo
Summary of the method: (§1)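 Single oral gavage dose of 50 mg/kg, suspended at 10 mg/ml in 20% (w/v) hydroxypropyl beta-cyclodextrin, to uninfected female BALB/c mice (7–8 weeks, ~20 g); timed tail blood, plasma extracted with acetonitrile using an internal standard, quantified by reversed-phase LC-MS (electrospray ion trap); three mice averaged.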

[7] = Elimination half life in BALB/c mouse at 50 mg/kg, po; assay type: ADME, organism-based; parameters: dose 50 mg/kg, route oral; conditions: in vivo, read-out: beta t1/2 (converted); summary of the method: as §1
Trypanosoma cruzi [8] = experiment: (§2) Antitrypanosomal activity against Trypanosoma cruzi Tulahuen trypomastigotes infected in BALB/c mouse assessed as suppression of parasitemia at 100 mg/kg, po twice a day after 7 days of infection for 8 to 13 days and 50 mg/kg, po for 14 to 27 days measured weekly for 8 weeks by microscopy; assay type: functional, organism-based
Summary of the method: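 Female BALB/c mice, 7–8 weeks old, infected s.c. with 5×10^3 Tulahuen trypomastigotes; parasitemic by day 7. From day 8, groups of 5–6 were gavaged 100 mg/kg twice daily (days 8–13), then 50 mg/kg twice daily (days 14–27), in 20% w/v hydroxypropyl-β-cyclodextrin. Parasitemia read in 5 μL tail blood over 50 high-power fields. Day-103 cardiac blood cultured at 28 °C, checked weekly for 8 weeks.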

Trypanosoma cruzi [9] = experiment: as §2, with “parasitemia in blood culture” for “parasitemia”, “after 100 days” for “weekly for 8 weeks”; assay type: functional, organism-based
Summary of the method: (§3)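 Female BALB/c mice (7–8 weeks) infected subcutaneously with 5×10^3 Tulahuen trypomastigotes; oral gavage from day 8, groups of 5–6, for 20 days. Benznidazole 100 mg/kg once daily days 8–27; test agents 100 mg/kg twice daily days 8–13 then 50 mg/kg twice daily days 14–27; vehicle 20% hydroxypropyl beta-cyclodextrin twice daily. Parasitemia counted in 5 μL tail blood over 50 high-powered fields.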

Mus musculus = experiment: Toxicity in BALB/c mouse at 50 mg/kg, po administered twice a day; assay type: organism-based; parameters: dose 50 mg/kg, route oral; conditions: in vivo
Summary of the method: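 Infected female BALB/c mice given oral gavage in 20% hydroxypropyl beta-cyclodextrin, 100 mg/kg twice daily days 8–13 then 50 mg/kg twice daily days 14–27; monitored for weight loss and adverse effects.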

Trypanosoma cruzi [10] = experiment: Antitrypanosomal activity against Trypanosoma cruzi Tulahuen trypomastigotes infected in BALB/c mouse assessed as suppression of parasitemia at 100 mg/kg, po after 7 days of infection for 8 to 27 days measured weekly for 8 weeks by microscopy; assay type: functional, organism-based; parameters: dose 100 mg/kg; summary of the method: as §3
[11] = Terminal half life in po dosed human administered twice a day; assay type: ADME, organism-based; conditions: in vivo, read-out: beta t1/2 (converted)

Chain of Cytochrome P450 3A4 (P08684 whole entry): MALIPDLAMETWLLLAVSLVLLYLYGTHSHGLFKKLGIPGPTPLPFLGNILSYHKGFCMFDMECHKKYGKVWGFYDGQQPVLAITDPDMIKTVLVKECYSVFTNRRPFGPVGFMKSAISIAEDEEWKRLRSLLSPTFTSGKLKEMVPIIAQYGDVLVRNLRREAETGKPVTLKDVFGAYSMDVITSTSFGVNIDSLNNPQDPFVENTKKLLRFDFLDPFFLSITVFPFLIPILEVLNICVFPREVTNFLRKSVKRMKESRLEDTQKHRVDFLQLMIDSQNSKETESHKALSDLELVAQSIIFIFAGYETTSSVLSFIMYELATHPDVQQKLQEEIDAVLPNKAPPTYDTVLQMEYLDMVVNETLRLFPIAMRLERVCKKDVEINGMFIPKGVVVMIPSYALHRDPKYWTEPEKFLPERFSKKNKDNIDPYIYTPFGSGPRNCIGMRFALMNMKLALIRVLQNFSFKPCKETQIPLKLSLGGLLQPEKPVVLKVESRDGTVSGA
Chain of Sterol 14-alpha demethylase (Trypanosoma cruzi (strain CL Brener)) (Q7Z1V1 whole entry, looked up): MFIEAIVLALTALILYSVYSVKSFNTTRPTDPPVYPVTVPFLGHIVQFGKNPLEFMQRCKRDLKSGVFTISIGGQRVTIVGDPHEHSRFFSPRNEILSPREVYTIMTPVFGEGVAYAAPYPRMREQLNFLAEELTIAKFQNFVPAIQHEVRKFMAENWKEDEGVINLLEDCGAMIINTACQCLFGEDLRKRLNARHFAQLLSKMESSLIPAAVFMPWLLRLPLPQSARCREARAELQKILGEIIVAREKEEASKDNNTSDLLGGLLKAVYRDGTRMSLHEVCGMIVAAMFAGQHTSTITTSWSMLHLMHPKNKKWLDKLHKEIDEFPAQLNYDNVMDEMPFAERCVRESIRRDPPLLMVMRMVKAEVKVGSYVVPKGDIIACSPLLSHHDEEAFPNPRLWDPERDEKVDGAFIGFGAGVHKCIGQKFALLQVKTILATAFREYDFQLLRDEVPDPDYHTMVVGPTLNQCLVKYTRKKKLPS

Row | Compound | pIC50 [1] | pEC50 (Trypanosoma cruzi [2]) | Ratio IC50/EC50 [3] | Activity [4] | Activity [5] | also measured
1 | Cn1cncc1[C@@](N)(c1ccc2ccccc2c1)c1ccc2c(c1)c(-c1cccc(Cl)c1)cc(=O)n2C | 7.77 | 7.35 | 0.4 |  |  | 
2 | Cn1cncc1[C@@](N)(c1ccc(Cl)cc1)c1ccc2c(c1)c(-c1ccccc1)cc(=O)n2C | 8.40 | 7.92 | 0.3 |  |  | 
3 | Cc1c(Cl)cccc1-c1cc(=O)n(C)c2ccc([C@](N)(c3ccc(Cl)cc3)c3cncn3C)cc12 (racemic) | 6.53 | 7.68 | 14 | 0.65 | > 100 | pIC50 (Cytochrome P450 3A4): 5.89
4 | Cc1ccccc1-c1cc(=O)n(C)c2ccc([C@](N)(c3ccc(Cl)cc3)c3cncn3C)cc12 (racemic) | 6.52 | 7.64 | 13 |  |  | pIC50 (Cytochrome P450 3A4): 5.87
5 | Cn1cncc1[C@@](N)(c1ccc(Cl)cc1)c1ccc2c(c1)c(-c1cccc3ccccc13)cc(=O)n2C (racemic) | 6.31 | 7.66 |  | 0.85 | > 100 | 
6 | CO[C@](c1ccc(Cl)cc1)(c1ccc2c(c1)c(-c1cccc(Cl)c1C)cc(=O)n2C)c1cncn1C (racemic) | < 5.30 | 9.22 | > 8300 | 0.62 | 48 | IC50 (Cytochrome P450 3A4): 0.87 µM; Cmax [6]: 5 µM; half-life [7]: 4 h; Activity (Trypanosoma cruzi [8]): Active; Activity (Trypanosoma cruzi [9]): Active; Activity (Mus musculus): Non-toxic; Activity (Trypanosoma cruzi [10]): Active
7 | Cc1cc([C@@](N)(c2ccc3c(c2)c(-c2cccc(Cl)c2)cc(=O)n3C)c2cncn2C)ccc1Cl (racemic) | 7.89 | 7.64 | 0.6 |  |  | 
8 | Cn1cncc1[C@](N)(c1ccc(Cl)cc1)c1ccc2c(c1)c(-c1cccc(Cl)c1)cc(=O)n2C [(S)-TIPIFARNIB] |  |  |  | 0.74 | > 100 | 
9 | CC(=O)N1CCN(c2ccc(OCC3COC(Cn4ccnc4)(c4ccc(Cl)cc4Cl)O3)cc2)CC1 (configuration not stated) [KETOCONAZOLE] |  | 9.52 |  | 0.75 | 2.3 | 
10 | CC[C@@H]([C@H](C)O)n1ncn(-c2ccc(N3CCN(c4ccc(OC[C@@H]5CO[C@@](Cn6cncn6)(c6ccc(F)cc6F)C5)cc4)CC3)cc2)c1=O [POSACONAZOLE] |  | 9.52 |  |  |  | 
11 | Cn1cncc1[C@@](N)(c1ccc(Cl)cc1)c1ccc2c(c1)c(-c1cccc(Cl)c1)cc(=O)n2C [TIPIFARNIB] | 9.15 | 8.40 |  | 0.48 | > 100 | Activity (Trypanosoma cruzi [8]): inactive; half-life [11]: 16 h
